Measurements as given in ChEMBL document CHEMBL3397031, “Synthesis and structure-activity relationships of pyridinyl-1H-1,2,3-triazolyldihydroisoxazoles as potent inhibitors of tubulin polymerization” (Eur J Med Chem, 2015).
pIC50: −log10 of the molar value. The source made the active and inactive calls. No cut-off for these calls is given here.

How the values were obtained:
A549 = experiment: Cytotoxicity against human A549 cells after 48 hrs by MTT assay; assay type: functional, cell-based; settings: A549, 48 h
Summary of the method: (§1)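 A549, HeLa and MCF7 cells were grown in DMEM with 10% FBS, and DU145 in MEM with non-essential amino acids, pyruvate, insulin and 10% FBS. Cells were plated 24 h before dosing, then exposed continuously for 48 h at 1, 10, 25 and 100 µM in triplicate wells. MTT was added for 60 min, dissolved in DMSO and read at 560 nm. IC50 was taken from dose-response curves against control, as mean ± SD of three independent experiments.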

HeLa [1] = experiment: Cytotoxicity against human HeLa cells after 48 hrs by MTT assay; assay type: functional, cell-based; summary of the method: as §1
Tubulin (Bos taurus) = Tubulin (Bos taurus) (UniProt Q6B856+Q862L2+Q862F3); settings: at 10 µM
DU-145 = experiment: Cytotoxicity against human DU145 cells after 48 hrs by MTT assay; assay type: functional, cell-based; settings: DU-145, 48 h; summary of the method: as §1
MCF7 = experiment: Cytotoxicity against human MCF7 cells after 48 hrs by MTT assay; assay type: functional, cell-based; settings: MCF7, 48 h; summary of the method: as §1
HeLa [2] = experiment: Cell cycle arrest in human HeLa cells assessed as planar arrangement of chromosomes with distinct microtubule organization centres at 10 uM after 24 hrs by DAPI staining-based immunohistochemistry relative to control; assay type: functional
Summary of the method: (§2)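 HeLa cells were grown on coverslips and treated 24 h at 10 µM. They were fixed in 3.5% formaldehyde/PBS pH 7.4 for 10 min, permeabilized with 0.5% Triton X-100/0.05% Tween-20 and blocked in 2% BSA. Staining used anti-tubulin (1:200, 4 h, room temperature) then FITC anti-mouse (1:500, 1 h). Cells were mounted with DAPI and imaged by confocal microscopy.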

HeLa [3] = experiment: Cell cycle arrest at G2/M phase in human HeLa cells assessed as reduction in polymerized form of tubulin at 10 uM after 24 hrs by immunoblot analysis relative to control; assay type: functional, cell-based
Summary of the method: (§3)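 HeLa cells seeded at 1×10^5 per well in complete growth medium and treated 24 h (test compounds 10 µM; nocodazole 2 µM as positive control; DMSO controls). Soluble tubulin was taken by 3 min permeabilization at 30 °C in PIPES-KOH pH 6.8/0.2% Triton X-100/glycerol buffer, and insoluble pellet fraction in Laemmli buffer. Equal volumes were run on SDS-10% PAGE and probed with mouse anti-α-tubulin, with HRP secondary and ECL detection.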

Tubulin = Tubulin (Bos taurus, UniProt Q6B856+Q862L2+Q862F3); experiment: Inhibition of bovine brain tubulin polymerization measured for 1 hr by fluorescence assay
HeLa [4] = experiment: Cell cycle arrest at G2/M phase in human HeLa cells assessed as increase in soluble form of tubulin at 10 uM after 24 hrs by immunoblot analysis relative to control; assay type: functional, cell-based; summary of the method: as §3
HeLa [5] = experiment: Cell cycle arrest at G2/M phase in human HeLa cells assessed as increase in cyclin B1 expression at 10 uM after 24 hrs by immunoblot analysis relative to control; assay type: functional, cell-based
HeLa [6] = experiment: Cell cycle arrest in human HeLa cells assessed as accumulation at G2/M phase at 10 uM after 24 hrs by FACS analysis (reference value: 26.75%); assay type: functional
HeLa [7] = experiment: Cell cycle arrest in human HeLa cells assessed as disruption of microtubule organization at 10 uM after 24 hrs by DAPI staining-based immunohistochemistry relative to control; assay type: functional; summary of the method: as §2
HeLa [8] = experiment: Cell cycle arrest at G2/M phase in human HeLa cells assessed as soluble form of tubulin at 2 uM after 24 hrs by immunoblot analysis relative to control; assay type: functional, cell-based; summary of the method: as §3
HeLa [9] = experiment: Cell cycle arrest at G2/M phase in human HeLa cells assessed as increase in cyclin B1 expression at 2 uM after 24 hrs by immunoblot analysis relative to control; assay type: functional, cell-based

| Compound | pIC50 (A549) | pIC50 (HeLa [1]) | inhibition (Tubulin (Bos taurus)) | pIC50 (DU-145) | pIC50 (MCF7) | Activity (HeLa [2]) | Activity (HeLa [3]) | IC50 (Tubulin) | Activity (HeLa [4]) | Activity (HeLa [5]) | Activity (HeLa [6]) | Activity (HeLa [7]) | Activity (HeLa [8]) | Activity (HeLa [9]) |
| --- | --- | --- | --- | --- | --- | --- | --- | --- | --- | --- | --- | --- | --- | --- |
| COc1cc(-c2cc(COCc3cn(Cc4cc(-c5ccc(F)cc5)cnc4Cl)nn3)on2)cc(OC)c1OC | 4.39 | 4.43 | 46% | 4.50 | 4.12 |  |  |  |  |  |  |  |  |  |
| COc1cc(COCc2cn(Cc3cc(C)cnc3Cl)nn2)cc(OC)c1OC | 4.38 | 3.58 | 24% | 4.46 | 4.17 |  |  |  |  |  |  |  |  |  |
| COc1cc(-c2cc(COCc3cn(Cc4cc(C)cnc4N4CCSCC4)nn3)on2)cc(OC)c1OC | 4.40 | 4.27 | 32% | 4.13 | 4.08 |  |  |  |  |  |  |  |  |  |
| COc1cc(-c2cc(COCc3cn(Cc4cc(C)cnc4Cl)nn3)on2)cc(OC)c1OC | 3.59 | 4.24 | 22% | 4.40 | 3.71 |  |  |  |  |  |  |  |  |  |
| COc1cc(-c2cc(COCc3cn(Cc4cc(-c5ccc(C)cc5)cnc4N4CCOCC4)nn3)on2)cc(OC)c1OC | 4.34 | 4.44 | 64% | 4.28 | 4.13 |  |  |  |  |  |  |  |  |  |
| COc1cc(COCc2cn(Cc3cc(-c4ccccc4)cnc3N3CCOCC3)nn2)cc(OC)c1OC | 4.08 | 4.07 | 16% | 4.15 | 4.01 |  |  |  |  |  |  |  |  |  |
| COc1cc(COCc2cn(Cc3cc(C)cnc3N3CCSCC3)nn2)cc(OC)c1OC | 4.15 | 4.21 | 27% | 4.31 | 4.09 |  |  |  |  |  |  |  |  |  |
| COc1cc(C2=NOC(COCc3cn(Cc4cc(C)cnc4N4CCSCC4)nn3)C2)cc(OC)c1OC (stereo not given) | 4.34 | 4.39 | 38% | 4.53 | 4.35 |  |  |  |  |  |  |  |  |  |
| COc1cc(C2=NOC(COCc3cn(Cc4cc(-c5ccc(C)cc5)cnc4N4CCOCC4)nn3)C2)cc(OC)c1OC (stereo not given) | 4.40 | 4.41 | 27% | 4.30 | 4.22 |  |  |  |  |  |  |  |  |  |
| COc1cc(COCc2cn(Cc3cc(-c4ccc(C)cc4)cnc3Cl)nn2)cc(OC)c1OC | 3.82 | 4.54 | 35% | 4.43 | 3.84 |  |  |  |  |  |  |  |  |  |
| COc1cc(C2=NOC(COCc3cn(Cc4cc(C)cnc4N4CCOCC4)nn3)C2)cc(OC)c1OC (stereo not given) | 4.34 | 4.43 | 27% | 3.86 | 3.83 |  |  |  |  |  |  |  |  |  |
| COc1cc(COCc2cn(Cc3cc(-c4ccccc4)cnc3N3CCSCC3)nn2)cc(OC)c1OC | 4.34 | 4.50 | 39% | 4.31 | 4.23 |  |  |  |  |  |  |  |  |  |
| COc1cc(COCc2cn(Cc3cc(-c4ccc(F)cc4)cnc3Cl)nn2)cc(OC)c1OC | 4.30 | 4.30 | 41% | 4.41 | 4.02 |  |  |  |  |  |  |  |  |  |
| COc1cc(COCc2cn(Cc3cc(-c4ccccc4)cnc3Cl)nn2)cc(OC)c1OC | 4.20 | 4.38 | 18% | 4.34 | 4.06 |  |  |  |  |  |  |  |  |  |
| COc1cc(C2=NOC(COCc3cn(Cc4cc(-c5ccc(C)cc5)cnc4N4CCSCC4)nn3)C2)cc(OC)c1OC (stereo not given) | 4.36 | 4.41 | 22% | 4.06 | 4.15 |  |  |  |  |  |  |  |  |  |
| COc1cc(-c2cc(COCc3cn(Cc4cc(-c5ccc(C)cc5)cnc4Cl)nn3)on2)cc(OC)c1OC | 4.51 | 4.45 | 59% | 4.43 | 4.23 |  |  |  |  |  |  |  |  |  |

| Compound | pIC50 (A549) | pIC50 (HeLa [1]) | inhibition (Tubulin (Bos taurus)) | pIC50 (DU-145) | pIC50 (MCF7) | Activity (HeLa [2]) | Activity (HeLa [3]) | IC50 (Tubulin) | Activity (HeLa [4]) | Activity (HeLa [5]) | Activity (HeLa [6]) | Activity (HeLa [7]) | Activity (HeLa [8]) | Activity (HeLa [9]) |
| --- | --- | --- | --- | --- | --- | --- | --- | --- | --- | --- | --- | --- | --- | --- |
| COc1cc(COCc2cn(Cc3cc(C)cnc3N3CCOCC3)nn2)cc(OC)c1OC | 4.19 | 4.45 | 45% | 4.18 | 4.31 |  |  |  |  |  |  |  |  |  |
| COc1cc(C2=NOC(COCc3cn(Cc4cc(-c5ccccc5)cnc4N4CCSCC4)nn3)C2)cc(OC)c1OC (stereo not given) | 4.50 | 4.53 | 50% | 4.46 | 4.35 |  |  |  |  |  |  |  |  |  |
| COc1cc(COCc2cn(Cc3cc(-c4ccc(C)cc4)cnc3N3CCOCC3)nn2)cc(OC)c1OC | 4.41 | 4.45 | 48% | 4.46 | 4.29 |  |  |  |  |  |  |  |  |  |
| COc1cc(C2=NOC(COCc3cn(Cc4cc(C)cnc4Cl)nn3)C2)cc(OC)c1OC (stereo not given) | 4.42 | 4.30 | 53% | 4.23 | 4.07 |  |  |  |  |  |  |  |  |  |
| COc1cc(-c2cc(COCc3cn(Cc4cc(-c5ccccc5)cnc4Cl)nn3)on2)cc(OC)c1OC | 3.95 | 4.37 | 16% | 4.11 | 4.16 |  |  |  |  |  |  |  |  |  |
| COc1cc(-c2cc(COCc3cn(Cc4cc(-c5ccccc5)cnc4N4CCSCC4)nn3)on2)cc(OC)c1OC | 4.28 | 3.76 | 11% | 3.68 | 3.67 |  |  |  |  |  |  |  |  |  |
| COc1cc(C2=NOC(COCc3cn(Cc4cc(-c5ccccc5)cnc4N4CCOCC4)nn3)C2)cc(OC)c1OC (stereo not given) | 4.41 | 4.37 | 46% | 4.35 | 4.16 |  |  |  |  |  |  |  |  |  |
| COc1cc(C2=NOC(COCc3cn(Cc4cc(-c5ccccc5)cnc4Cl)nn3)C2)cc(OC)c1OC (stereo not given) | 5.07 | 5.14 | 72% | 4.94 | 4.84 | Active | Active | 6.8 µM | Active | Active | 87.79% | Active |  |  |
| COc1cc(-c2cc(COCc3cn(Cc4cc(-c5ccc(C)cc5)cnc4N4CCSCC4)nn3)on2)cc(OC)c1OC | 4.21 | 4.28 | 15% | 4.03 | 4.19 |  |  |  |  |  |  |  |  |  |
| COc1cc(C2=NOC(COCc3cn(Cc4cc(-c5ccc(F)cc5)cnc4Cl)nn3)C2)cc(OC)c1OC (stereo not given) | 4.60 | 4.57 | 51% | 4.48 | 4.34 |  |  |  |  |  |  |  |  |  |
| COc1cc2c(c(OC)c1OC)-c1ccc(OC)c(=O)cc1[C@@H](NC(C)=O)CC2 [COLCHICINE] | 6.92 | 6.27 |  | 6.16 | 7.15 |  |  |  |  |  |  |  |  |  |
| COc1cc(C2=NOC(COCc3cn(Cc4cc(-c5ccc(C)cc5)cnc4Cl)nn3)C2)cc(OC)c1OC (stereo not given) | 4.94 | 5.01 | 69% | 4.88 | 4.89 | Active | Active | 8.1 µM | Active | Active | 78.85% | Active |  |  |
| COc1cc(-c2cc(COCc3cn(Cc4cc(-c5ccccc5)cnc4N4CCOCC4)nn3)on2)cc(OC)c1OC | 4.41 | 4.40 | 27% | 4.27 | 4.20 |  |  |  |  |  |  |  |  |  |
| COc1cc(COCc2cn(Cc3cc(-c4ccc(C)cc4)cnc3N3CCSCC3)nn2)cc(OC)c1OC | 4.47 | 3.45 | 21% | 4.38 | 4.17 |  |  |  |  |  |  |  |  |  |
| COc1cc(-c2cc(COCc3cn(Cc4cc(C)cnc4N4CCOCC4)nn3)on2)cc(OC)c1OC | 4.40 | 3.89 | 19% | 4.26 | 3.71 |  |  |  |  |  |  |  |  |  |
| COC(=O)Nc1nc2cc(C(=O)c3cccs3)ccc2[nH]1 |  |  |  |  |  |  |  |  |  |  |  |  | Active | Active |
